Screening data: PubChem, Broad Institute
This is a sample that favours compounds with a hit; in the whole collection about 1.9% have one here.
Glyco luc inh: N-linked glycosylation inhibition; D54 ERlucT glycosylation luciferase reporter, 24 h; percent of 100 nM tunicamycin response; reporter increase, % at 12.5 µM; actives 0.23% (n = 360,000); AID 588692;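 active means mean luciferase reporter signal, scaled so untreated is 0 and the glycosylation-blocking control 100, at or above a set limit in every replicate; inconclusive means mean reaches the limit but not every replicate does; inactive means mean below the limit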;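 further: luciferase carries N-glycosylation sites so blocking glycosylation raises the light; 0% = median of neutral control wells and 100% = median of 100 nM tunicamycin wells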
SR-BI uptake up: activators of SR-BI mediated HDL lipid uptake | CHO ldlA[mSR-BI] cells, DiI-HDL uptake fluorescence, 3 h; 100 = double the neutral-control signal | activation, % at 12.5 µM | actives 0.096% (n = 320,000) | AID 504775;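 active means mean replicate activation of at least 60% and every replicate at or above 60%; inconclusive means mean or all-replicate condition met, but not both; inactive means mean below 60% and not all replicates reaching 60%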;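 further: 0% = median plate neutral-control signal and 100% = twice that signal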
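Assay system: LDL receptor-deficient CHO ldlA cells overexpressing murine SR-BI / Medium: BSA-supplemented, HEPES-buffered Ham's F12, pH 7.4 / Probe or stimulus: DiI-labelled HDL at 10 µg/mL final / Timing: compound with DiI-HDL co-incubation, 3 h at 37 °C / Technique: bottom-read cell fluorescence after medium removal, ex 550/em 595 nm / Measure: HDL uptake via cellular fluorescence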
Rtt109 HAT inh: C. albicans Rtt109 histone acetyltransferase inhibition | Q5AAJ8 | inhibition, % at 34.9 µM | purified Rtt109/Vps75, ThioGlo CoA-SH fluorescence, 4 h | actives 0.16% (n = 330,000) | AID 540336;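 active means inhibition of at least 50% in every replicate; inconclusive means best replicate reaches 50% inhibition but some replicates fall short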
SR-BI HDL uptake: mouse SR-BI HDL lipid transfer inhibition; Q61009; ldlA[mSR-BI] CHO cells, DiI-HDL uptake fluorescence, 3 h; inhibition, % at 12.5 µM; actives 0.96% (n = 320,000); AID 488896;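 active means mean replicate inhibition of at least 70% and a set share of replicates each scoring 70 or more; inconclusive means meets just one of the two criteria; inactive means fails both criteria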;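 further: 0% = median of neutral control wells and 100% = median of positive control wells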
Target sequence (Q61009 whole entry, looked up): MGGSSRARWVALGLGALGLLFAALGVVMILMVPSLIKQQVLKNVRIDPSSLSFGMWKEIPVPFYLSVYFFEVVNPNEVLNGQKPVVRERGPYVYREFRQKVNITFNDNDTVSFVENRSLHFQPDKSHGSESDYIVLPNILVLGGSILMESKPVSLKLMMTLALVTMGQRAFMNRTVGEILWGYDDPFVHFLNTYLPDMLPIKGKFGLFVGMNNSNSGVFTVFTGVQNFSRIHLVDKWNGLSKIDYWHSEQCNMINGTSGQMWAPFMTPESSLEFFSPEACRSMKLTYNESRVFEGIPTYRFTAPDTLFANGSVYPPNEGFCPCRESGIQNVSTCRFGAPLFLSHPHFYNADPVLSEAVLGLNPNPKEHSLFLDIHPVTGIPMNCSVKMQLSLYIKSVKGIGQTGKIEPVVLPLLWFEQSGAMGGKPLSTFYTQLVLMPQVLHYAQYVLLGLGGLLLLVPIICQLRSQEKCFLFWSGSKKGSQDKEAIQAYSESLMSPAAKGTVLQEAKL
HIV Env fusion: inhibitors of HIV Env-mediated cell fusion; HeLa-JRFL Env/CEM21 cell fusion, luciferase; inhibition, % at 12.3 µM; actives 1.1% (n = 360,000); AID 651610;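 active means mean replicate inhibition score of at least 50 and every replicate individually at or above 50; inconclusive means only one of the two criteria met; inactive means mean below 50 and not all replicates reaching 50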;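 further: 0% = plate neutral controls and 100% = maraviroc near 300 nM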
PglD inh: PglD (C. jejuni) enzyme inhibition. actives 0.098% (n = 360,000). AID 602405. inhibition, % at 12.5 µM. purified PglD enzyme, DTNB colorimetric CoA detection; in the data active means inhibition above about 16%, passing the limit was not always enough; inconclusive means no clear call, values can overlap the other calls
An asterisk follows results filed as active; ? = inconclusive; · = no result given; [ ] = dose if it differs, or a comment.

SMILES	Glyco luc inh	SR-BI uptake up	Rtt109 HAT inh	SR-BI HDL uptake	HIV Env fusion	PglD inh
COc1cccc(-n2c(SCC(=O)N3CCc4ccccc43)nnc2-c2c[nH]c3ccccc23)c1	-12	-13	-1	13	56*	-1
COCC(=O)N1C[C@@H](C)[C@@H](OC)CN(C)C(=O)c2cc(NC(=O)Nc3cccc(F)c3)ccc2OC[C@H]1C	·	·	·	·	-2[16.7 µM]	0
CCC(=O)Nc1ccc2c(c1)C(=O)N(C)C[C@@H](OC)[C@@H](C)CN(Cc1ccccc1)[C@@H](C)CO2	·	·	·	·	11[16.7 µM]	2
O=C(CN1CCCc2ccccc21)NCc1ccc2c(c1)OCO2	1	5	64*	-5	13	-6
C[C@H]1CN([C@@H](C)CO)C(=O)Cc2cc(NC(=O)CCC(F)(F)F)ccc2O[C@H]1CN(C)Cc1ccc(-c2ccccc2)cc1	-2	154*	14	-154	-317	1
CC[C@]1(C(=O)OC)[C@H]2C(=O)N(Cc3ccccc3)C(=O)[C@H]2[C@H]2CN=C(SCC(=O)c3ccccc3)N21	3	-39	3	39	72*	6
O=C(Nc1nccs1)c1cn(-c2ccccc2)nc1-c1ccccc1	4	-63	0	63	·	0
C[C@@H]1CCCCO[C@H](CN(C)C)[C@H](C)CN([C@@H](C)CO)C(=O)c2cc(NC(=O)C3CCCCC3)ccc2O1	·	·	·	·	2[16.7 µM]	·
CC=Cc1ccc2n(c1=O)C[C@H]1[C@H](CO)[C@@H](C(=O)NCC3CC3)[C@@H]2N1S(=O)(=O)c1cn(C)cn1 (mixture of isomers)	·	·	·	·	·	1
CCNC(=O)[C@H]1[C@H](CO)[C@H]2Cn3c(ccc(-c4cccc(F)c4)c3=O)[C@H]2N1Cc1nccs1	·	·	·	·	·	-1
Cc1ccccc1C(=O)N[C@H](C(=O)N1CCC[C@H]1C(=O)NCc1ccccc1)c1ccccc1	·	·	·	·	56*	·
C[C@H]1CCCCO[C@H](CN(C)Cc2ccc(Cl)c(Cl)c2)[C@@H](C)CN([C@@H](C)CO)C(=O)c2cc(NC(=O)Nc3ccc(F)cc3)ccc2O1	·	·	·	·	72*[16.7 µM]	6
CC(C)NC(=O)N(C)C[C@@H]1OCCCC[C@H](C)Oc2ccc(NS(=O)(=O)c3ccccc3)cc2C(=O)N([C@H](C)CO)C[C@@H]1C	·	·	·	·	-50[16.7 µM]	-1
COc1ccc(-c2csc(Nc3ccc(C)cn3)n2)cc1OC	-8	-77	-10	77*	-24	-2
C[C@@H]1CN([C@H](C)CO)C(=O)c2cccc(NC(=O)c3ccncc3)c2O[C@H]1CN(C)CC1CCCCC1	·	·	·	·	93*[16.7 µM]	0
COc1ccccc1NC(=O)c1ccc(S(=O)(=O)N2CCCC2)cc1	-7	-38	7	38	-8	-2
C[C@H](CO)N1C[C@H](C)[C@H](CN(C)S(=O)(=O)c2ccc(Cl)cc2)OCCCC[C@H](C)Oc2ccc(NS(=O)(=O)c3ccc(Cl)cc3)cc2C1=O	·	·	·	·	-123[16.7 µM]	-1
COc1ccc(-c2nn(C)c(=O)c3ccccc23)cc1NC(=O)COc1ccc(C)cc1	-4	-92	5	92*	57*	0
Cc1sc(NC(=O)c2ccco2)c(CN2CCN(c3ccccc3)CC2)c1C	0	-57	-1	57	63*	-3
COc1cccc(S(=O)(=O)N(C)C[C@H]2Oc3cc(C#CCC(C)C)ccc3S(=O)(=O)N([C@@H](C)CO)C[C@@H]2C)c1	·	·	·	·	42[16.7 µM]	4
NC(=S)n1[nH]c(-c2ccc([N+](=O)[O-])cc2)c(N=Nc2ccc(Cl)cc2)c1=O	-3	-104	-14	104*	·	·
CCOC(=O)C1CCCN(C(=O)c2cc(-c3ccc(C)cc3)on2)C1 (stereo not given)	-6	1	3	-1	11	1
COc1cccc(N2CCN(c3ncnc4c3[nH]c3ccc(F)cc34)CC2C)c1 (stereo not given)	-20	-72	0	72*	·	6
Cc1c(NC(=O)C2CCCN2S(=O)(=O)c2cccc3nsnc23)cccc1C(=O)O (stereo not given)	2	·	-20	·	12	5
O=C(C(Cc1ccccc1)NS(=O)(=O)c1cccc2cccnc12)N1CCc2ccccc21 (stereo not given)	-5	-5	-2	5	55*	0
SMILES	Glyco luc inh	SR-BI uptake up	Rtt109 HAT inh	SR-BI HDL uptake	HIV Env fusion	PglD inh
O=C(/C=C/c1ccco1)Oc1cc(Br)cc(/C=N/NC(=O)c2ccccc2O)c1	-10	-134	13	134*	15	2
COc1ccc(NC(=O)Nc2ccc3c(c2)C(=O)N([C@@H](C)CO)C[C@@H](C)[C@H](CN(C)Cc2ccc(C(F)(F)F)cc2)OCCCC[C@@H](C)O3)cc1	·	·	·	·	?	-1
CN(C)c1ccc(-n2cccc2/C=C/[N+](=O)[O-])cc1	64*	-21	-3	21	-30	-6
CC(C)NC(=O)Nc1ccc2c(c1)C(=O)N([C@@H](C)CO)C[C@@H](C)[C@@H](CN(C)Cc1ccc(C(=O)O)cc1)OCCCC[C@@H](C)O2	·	·	·	·	4[16.7 µM]	-1
CC(CCc1ccccc1)NCc1cccc2ccccc12 (stereo not given)	0	-6	3	6	66*	-1
S=C1NC(c2ccccc2)=CC(c2ccccc2)N1 (stereo not given)	1	-82	20	82*	-43	·
COc1ccc(Nc2c3c(nc4ccccc24)CCC3)cc1	5	-7	5	7	35	6
Cc1cccc(C(P(=O)(c2ccccc2)c2ccccc2)P(=O)(c2ccccc2)c2ccccc2)n1	0	50	0	-50	64*	·
CC(=O)Nc1ccc(NC(=O)c2cc(-n3cnnc3)ccc2Cl)cc1	2	-16	-2	16	-1	3
Cc1ccc(S(=O)(=O)c2nc(-c3ccccc3Br)oc2N(C)C)cc1	3	-7	2	7	-16	-3
C[C@H](CO)N1C[C@H](C)[C@H](CN(C)S(=O)(=O)c2ccc(F)cc2)Oc2cc(Br)ccc2S1(=O)=O	·	·	·	·	77*[16.7 µM]	-3
COc1cc(Cl)c(C)cc1NC(=O)CN1CCN(C(=O)C2CC2)CC1	28*	-24	2	24	·	1
C[C@H](CO)N1C[C@H](C)[C@H](CN(C)S(=O)(=O)c2cn(C)cn2)OCCCC[C@H](C)Oc2ccc(NS(=O)(=O)c3cn(C)cn3)cc2C1=O	·	·	·	·	9[16.7 µM]	-3
